Test [1] deals with A549. Kind of test: Cytotoxicity against human A549 cells assessed as cell death at 25 ug after 48 hrs by MTT assay. In kind it is functional. An outline of the steps:
(§1)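 A549 cells were grown in DMEM with 2 mmol L-glutamine, 10% FBS, penicillin (50 IU/mL) and streptomycin, at 37 °C and 5% CO2. 1×10^4 cells/well were plated and treated 24 h later with compound diluted in medium for 48 h. Controls were DMSO-matched and untreated wells. MTT 0.4 mg/mL in PBS was added for 4 h in the dark, then DMSO for 4 h. A540 was read and reported as % live cells relative to untreated.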
(In general: Tetrazolium assays rely on reduction of a dye to a coloured formazan, in cell work by metabolically active cells.)

Test [2] has as its system A549. Kind of test: Cytotoxicity against human A549 cells assessed as cell death at 5 ug after 48 hrs by MTT assay. In kind it is functional. An outline of the steps:
as §1

The test system of test [3] is A549. In words: Cytotoxicity against human A549 cells assessed as cell death at 10 ug after 48 hrs by MTT assay. It is filed as functional. An outline of the steps:
as §1

The test system of test [4] is A549. In words: Cytotoxicity against human A549 cells after 48 hrs by MTT assay. It is filed as functional, cell-based. As to conditions: A549, 48 h. An outline of the steps:
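A549 cells were kept in DMEM with 2 mM L-glutamine, 10% FBS, penicillin 50 IU/mL and streptomycin at 37 °C under 5% CO2. 1×10^4 cells per well were treated 24 h after seeding with compounds diluted in medium for 48 h. MTT (0.4 mg/mL in PBS) was added for 4 h in the dark, formazan was dissolved in DMSO for 4 h and absorbance read at 540 nm. Viability was expressed as % of untreated cells, and IC50 was derived.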

Test [5] relates to A549. In words: Cytotoxicity against human A549 cells assessed as cell death at 1 ug after 48 hrs by MTT assay. In kind it is functional. An outline of the steps:
as §1

Test [6] relates to A549. Kind of test: Cytotoxicity against human A549 cells assessed as cell death at 2 ug after 48 hrs by MTT assay. In kind it is functional. An outline of the steps: as §1
The subject of test [7] is Staphylococcus aureus. Kind of test: Antimicrobial activity against Staphylococcus aureus at 1000 ug/disc after 24 hrs by disc diffusion method. It is filed as functional.
Test [8] concerns Staphylococcus aureus. In words: Antimicrobial activity against methicillin-resistant Staphylococcus aureus strain 2 TB4G at 1000 ug/disc after 24 hrs by disc diffusion method. In kind it is functional. As to conditions: read-out: DIZ. An outline of the steps: (§2)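 Disc diffusion on 2.4% Mueller-Hinton agar inoculated with the strain. Paper discs 6 mm across were loaded with test compound and placed on the agar. Plates were incubated at 37 °C for 24 h. Read-out was the diameter of the inhibition zone in mm.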
(A growth-free zone around the sample is the usual read-out of agar diffusion tests.)

Test [9] has as its system Escherichia coli. In words: Antimicrobial activity against Escherichia coli at 500 ug/disc after 24 hrs by disc diffusion method. As to conditions: read-out: DIZ. It is filed as functional.
Test [10] relates to Staphylococcus epidermidis. In words: Antimicrobial activity against Staphylococcus epidermidis at 500 ug/disc after 24 hrs by disc diffusion method. In kind it is functional.
Test [11] deals with Staphylococcus aureus. Kind of test: Antimicrobial activity against methicillin-resistant Staphylococcus aureus strain 4 TB5G at 1000 ug/disc after 24 hrs by disc diffusion method. It is filed as functional. An outline of the steps:
as §2

Test [12] relates to Staphylococcus aureus. In words: Antimicrobial activity against methicillin-resistant Staphylococcus aureus strain 4 TB5G at 500 ug/disc after 24 hrs by disc diffusion method. In kind it is functional. An outline of the steps:
as §2

The subject of test [13] is Listeria monocytogenes. Kind of test: Antimicrobial activity against Listeria monocytogenes at 500 ug/disc after 24 hrs by disc diffusion method. It is filed as functional.
For test [14], the system named is Klebsiella pneumoniae. In words: Antimicrobial activity against Klebsiella pneumoniae at 500 ug/disc after 24 hrs by disc diffusion method. It is filed as functional. As to conditions: read-out: DIZ.
Test [15] has as its system Staphylococcus aureus. In words: Antimicrobial activity against methicillin-resistant Staphylococcus aureus strain 2 TB4G at 500 ug/disc after 24 hrs by disc diffusion method. In kind it is functional. As to conditions: read-out: DIZ. An outline of the steps:
as §2

The subject of test [16] is Staphylococcus aureus. In words: Antimicrobial activity against methicillin-resistant Staphylococcus aureus strain 1 TB3G at 500 ug/disc after 24 hrs by disc diffusion method. In kind it is functional. An outline of the steps:
as §2

Test [17] deals with Salmonella typhimurium. In words: Antimicrobial activity against Salmonella Typhimurium at 500 ug/disc after 24 hrs by disc diffusion method. In kind it is functional.
The test system of test [18] is Listeria monocytogenes. In words: Antimicrobial activity against Listeria monocytogenes at 1000 ug/disc after 24 hrs by disc diffusion method. In kind it is functional.
For test [19], the system named is Escherichia coli. In words: Antimicrobial activity against Escherichia coli at 1000 ug/disc after 24 hrs by disc diffusion method. It is filed as functional. As to conditions: read-out: DIZ.
Test [20] deals with Staphylococcus epidermidis. In words: Antimicrobial activity against Staphylococcus epidermidis at 1000 ug/disc after 24 hrs by disc diffusion method. In kind it is functional.
Test [21] has as its system Klebsiella pneumoniae. Kind of test: Antimicrobial activity against Klebsiella pneumoniae at 1000 ug/disc after 24 hrs by disc diffusion method. It is filed as functional. As to conditions: read-out: DIZ.
Test [22] has as its system Staphylococcus aureus. In words: Antimicrobial activity against methicillin-resistant Staphylococcus aureus strain 1 TB3G at 1000 ug/disc after 24 hrs by disc diffusion method. In kind it is functional. An outline of the steps:
as §2

Test [23] has as its system Salmonella typhimurium. Kind of test: Antimicrobial activity against Salmonella Typhimurium at 1000 ug/disc after 24 hrs by disc diffusion method. In kind it is functional.
In test [24] the test system is Bacillus subtilis. Kind of test: Antimicrobial activity against Bacillus subtilis at 1000 ug/disc after 24 hrs by disc diffusion method. It is filed as functional. As to conditions: read-out: DIZ.
Test [25] relates to Bacillus subtilis. In words: Antimicrobial activity against Bacillus subtilis at 500 ug/disc after 24 hrs by disc diffusion method. In kind it is functional. As to conditions: read-out: DIZ.
Test [26] has as its system Staphylococcus aureus. In words: Antimicrobial activity against Staphylococcus aureus at 500 ug/disc after 24 hrs by disc diffusion method. It is filed as functional. An outline of the steps: as §2
Test [27] relates to Salmonella typhimurium. Kind of test: Antimicrobial activity against Salmonella Typhimurium after 24 hrs by microdilution method. In kind it is functional, Salmonella enterica subsp. enterica serovar Typhimurium. As to conditions: Salmonella enterica. An outline of the steps:
(§3)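 Growth was judged by turbidity, and the MIC was taken as the minimum concentration giving the lowest growth. Amikacin served as reference.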
A general note: In broth dilution the organism is exposed to a series of concentrations in liquid medium.

Test [28] has as its system Listeria monocytogenes. In words: Antimicrobial activity against Listeria monocytogenes after 24 hrs by microdilution method. It is filed as functional. An outline of the steps:
as §3

Test [29] concerns Escherichia coli. In words: Antimicrobial activity against Escherichia coli after 24 hrs by microdilution method. It is filed as functional. An outline of the steps: as §3
For test [30], the system named is Bacillus subtilis. In words: Antimicrobial activity against Bacillus subtilis after 24 hrs by microdilution method. It is filed as functional. An outline of the steps:
as §3

For test [31], the system named is Klebsiella pneumoniae. In words: Antimicrobial activity against Klebsiella pneumoniae after 24 hrs by microdilution method. It is filed as functional. An outline of the steps:
as §3

Test [32] has as its system Staphylococcus aureus. In words: Antimicrobial activity against Staphylococcus aureus after 24 hrs by microdilution method. In kind it is functional. An outline of the steps: as §3
The test system of test [33] is Staphylococcus aureus. In words: Antimicrobial activity against methicillin-resistant Staphylococcus aureus strain 1 TB3G after 24 hrs by microdilution method. In kind it is functional. An outline of the steps:
(§4)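 Growth was judged by turbidity. The MIC was taken as the lowest concentration giving the lowest growth.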

The test system of test [34] is Staphylococcus aureus. In words: Antimicrobial activity against methicillin-resistant Staphylococcus aureus strain 2 TB4G after 24 hrs by microdilution method. It is filed as functional. An outline of the steps: as §4
Test [35] concerns Staphylococcus aureus. In words: Antimicrobial activity against methicillin-resistant Staphylococcus aureus strain 4 TB5G after 24 hrs by microdilution method. It is filed as functional. An outline of the steps: as §4
Test [36] deals with Staphylococcus epidermidis. Kind of test: Antimicrobial activity against Staphylococcus epidermidis after 24 hrs by microdilution method. In kind it is functional. An outline of the steps: as §3
[37] abbreviates: Salmonella enterica subsp. enterica serovar Typhimurium.
Where [38] appears, read: Salmonella enterica, read-out: DIZ.

In brackets after ≈: the same amount, converted by molar mass. Activity calls are given as the source filed them.

The IC50 is the concentration at which inhibition is half-maximal. As usually defined, the MIC is the smallest concentration in the dilution series that meets the test's criterion for growth inhibition. The low end stands for a more susceptible organism, the high end for a less susceptible organism.

Turning to `COc1cc([C@@H]2c3cc4c(cc3[C@@H](O[C@@H]3O[C@@H]5CO[C@@H](C)O[C@H]5[C@H](O)[C@H]3O)[C@H]3COC(=O)[C@H]23)OCO4)cc(OC)c1O` [ETOPOSIDE], the Activity stood at 69.48% in [1]; 25.91% in test [2]; 55.33% in test [3]; 5.54% in [5]; 9.12% in test [6]. In test [4], this compound displayed an IC50 of 11 µM.
As for `CC(C)CC(=O)O[C@@H](c1ccccc1)c1cc(O)cc(=O)[nH]1`, the “diameter of the inhibition zone (DIZ)” value in test [7], in test [10], in test [11], in test [12], in test [13] and in test [16] was “inactive” in each case. The “diameter of the inhibition zone (DIZ)” value in test [17] (setting [37]), in test [18], in test [20], in test [22], in test [23] (setting [37]) and in test [26] was “inactive” throughout. For the same compound, the Activity in test [1] turned out to be 63.2%; in test [2], 38.96%; in test [3], 47.62%; in test [5] it was 9.96%; in test [6], 27.71%. Moreover, the zone of inhibition at 1000 µg/disc in test [8] worked out at 26 mm; in test [19], 26 mm; in test [21], 25 mm; in test [24], 23 mm. In addition, the zone of inhibition at 500 µg/disc in [9] is 16 mm; in test [14], 15 mm; in [15], 14 mm; in test [25], 13 mm. This compound also returned an IC50 in test [4] of 11 µM.
For the compound `CC(C)CC(=O)O[C@@H](c1ccccc1)c1cc(O)c(C(=O)O)c(=O)[nH]1`, the zone of inhibition at 1000 µg/disc in [7] (read-out: DIZ) came out at 16 mm; in test [8], 12 mm; in [11] (read-out: DIZ), 10 mm; in test [18] (read-out: DIZ), 18 mm; in test [19], 18 mm; in [20] (read-out: DIZ), 18 mm. The zone of inhibition at 1000 µg/disc in test [21] is 20 mm; in test [22] (read-out: DIZ), 10 mm; in test [23] (setting [38]), 19 mm; in test [24] it was 12 mm. In addition, the MIC in test [27] is greater than 100 µg/mL; in test [28] it was greater than 100 µg/mL; in test [29], 25 µg/mL (≈ 72.4 µM); in test [30], 50 µg/mL (≈ 145 µM); in test [31], 100 µg/mL (≈ 290 µM); in [32], greater than 100 µg/mL. For the same compound, the MIC in test [33] was greater than 100 µg/mL; in [34], greater than 100 µg/mL; in test [35], greater than 100 µg/mL; in test [36] it was 100 µg/mL (≈ 290 µM). Also, the Activity stood at 82.46% in test [1]; 47.69% in test [2]; 77.23% in test [3]; 9.53% in test [5]; 25.23% in test [6]. For the same compound, the zone of inhibition at 500 µg/disc in test [9] came to 9 mm; in test [10] (read-out: DIZ) it was 11 mm; in [12] (read-out: DIZ), 6 mm; in test [13] (read-out: DIZ) it was 10 mm; in test [14] it was 13 mm; in [15] it was 7 mm. For the same compound, the zone of inhibition at 500 µg/disc in [16] (read-out: DIZ) stood at 5 mm; in test [17] (setting [38]) it was 11 mm; in test [25], 5 mm; in test [26] (read-out: DIZ) it was 7 mm. It took 9 µM to reach half-maximal inhibition in test [4] (IC50).

For the origin of these results see ChEMBL document CHEMBL1770123, “SPF32629A and SPF32629B: enantioselective synthesis, determination of absolute configuration, cytotoxicity and antibacterial evaluation” (Eur J Med Chem, 2011).
